Test results: ChEMBL document CHEMBL1156417, “Transferable resistance to aminoglycosides by methylation of G1405 in 16S rRNA and to hydrophilic fluoroquinolones by QepA-mediated efflux in Escherichia coli” (2007)
Values after ≈ are worked out from the molar mass of the structure shown.

Experiments:
Format in all cases: functional
Escherichia coli [1] = assay: Antibacterial activity against Escherichia coli C600Rif by Etest
Outline: (§1)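 MIC read by Etest on Mueller-Hinton agar after 24 h incubation. Strains were grown in brain heart infusion broth or on agar at 37°C. C600Rif served as the conjugation recipient and TOP10 as the transformation recipient.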

Escherichia coli [2] = assay: Antibacterial activity against Escherichia coli TOP10 containing pIP1206 plasmid by Etest; outline: as §1
Escherichia coli [3] = assay: Antibacterial activity against Escherichia coli C600Rif containing pIP1206 plasmid by Etest; outline: as §1
Escherichia coli [4] = assay: Antibacterial activity against Escherichia coli TOP10 by Etest; outline: as §1
Escherichia coli [5] = assay: Antibacterial activity against Escherichia coli 1540 isolate by […]
Outline: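 Disk diffusion on Mueller-Hinton agar following Comité de l'Antibiogramme de la Société Française de Microbiologie standards; clinical isolate from Belgian hospital screening; strains grown in brain heart infusion broth or agar at 37°C.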

Escherichia coli [6] = assay: Antibacterial activity against Escherichia coli C600Rif containing pIP1206 plasmid in presence of 50 ug/ml efflux pump inhibitor phenyl-arginine-beta-naphthylamide by Etest
Escherichia coli [7] = assay: Antibacterial activity against Escherichia coli TOP10 containing pAT851 in presence of 40 ug/ml efflux pump inhibitor 1-(1-naphthylmethyl)-piperazine by Etest
Escherichia coli [8] = assay: Antibacterial activity against Escherichia coli TOP10 containing pIP1206 plasmid in presence of 50 ug/ml efflux pump inhibitor phenyl-arginine-beta-naphthylamide by Etest
Escherichia coli [9] = assay: Antibacterial activity against Escherichia coli TOP10 containing pIP1206 plasmid in presence of 40 ug/ml efflux pump inhibitor 1-(1-naphthylmethyl)-piperazine by Etest
Escherichia coli [10] = assay: microbe, parasite or virus in culture
Escherichia coli [11] = assay: Antibacterial activity against Escherichia coli TOP10 in presence of 40 ug/ml efflux pump inhibitor 1-(1-naphthylmethyl)-piperazine by Etest
Escherichia coli [12] = assay: Antibacterial activity against Escherichia coli C600Rif in presence of 50 ug/ml efflux pump inhibitor phenyl-arginine-beta-naphthylamide by Etest
Escherichia coli [13] = assay: Antibacterial activity against Escherichia coli TOP10 containing pAT851 in presence of 50 ug/ml efflux pump inhibitor phenyl-arginine-beta-naphthylamide by Etest
Escherichia coli [14] = assay: Antibacterial activity against Escherichia coli TOP10 containing pAT851 plasmid by Etest; outline: as §1
Escherichia coli [15] = assay: Antibacterial activity against Escherichia coli TOP10 in presence of 50 ug/ml efflux pump inhibitor phenyl-arginine-beta-naphthylamide by Etest
Escherichia coli [16] = assay: Antibacterial activity against Escherichia coli C600Rif in presence of 40 ug/ml efflux pump inhibitor 1-(1-naphthylmethyl)-piperazine by Etest

Row | Structure (SMILES) | MIC (Escherichia coli [1]) [µg/mL] | MIC (Escherichia coli [2]) [µg/mL] | MIC (Escherichia coli [3]) [µg/mL] | MIC (Escherichia coli [4]) [µg/mL] | MIC (Escherichia coli [5]) [µg/mL] | MIC (Escherichia coli [6]) [µg/mL] | MIC (Escherichia coli [7]) [µg/mL] | MIC (Escherichia coli [8]) [µg/mL] | MIC (Escherichia coli [9]) [µg/mL] | MIC (Escherichia coli [10]) [µg/mL] | MIC (Escherichia coli [11]) [µg/mL] | MIC (Escherichia coli [12]) [µg/mL] | MIC (Escherichia coli [13]) [µg/mL] | MIC (Escherichia coli [14]) [µg/mL] | MIC (Escherichia coli [15]) [µg/mL] | MIC (Escherichia coli [16]) [µg/mL]
1 | C[C@H]1COc2c(N3CCN(C)CC3)c(F)cc3c(=O)c(C(=O)O)cn1c23.C[C@H]1COc2c(N3CCN(C)CC3)c(F)cc3c(=O)c(C(=O)O)cn1c23.O [LEVOFLOXACIN] | 0.032 | 0.006 | 0.032 | 0.006 |  |  |  |  |  |  |  |  |  |  |  | 
2 | CN(C)c1ccc(O)c2c1C[C@H]1C[C@H]3[C@H](N(C)C)C(O)=C(C(N)=O)C(=O)[C@@]3(O)C(O)=C1C2=O [MINOCYCLINE] |  |  |  |  | 16 (≈ 35 µM) |  |  |  |  |  |  |  |  |  |  | 
3 | COc1c(N2C[C@@H]3CCCN[C@@H]3C2)c(F)cc2c(=O)c(C(=O)O)cn(C3CC3)c12 [MOXIFLOXACIN] | 0.064 (≈ 0.159 µM) | 0.006 (≈ 0.0149 µM) | 0.094 (≈ 0.234 µM) | 0.004 (≈ 0.00996 µM) |  | 0.006 | 0.002 | 0.002 | 0.002 | 0.032 (≈ 0.0797 µM) | 0.002 | 0.032 | 0.002 | 0.004 (≈ 0.00996 µM) | 0.002 | 0.032
4 | CCn1cc(C(=O)O)c(=O)c2ccc(C)nc21 [NALIDIXIC ACID] | 2 (≈ 8.61 µM) | 1.5 (≈ 6.46 µM) | 2 (≈ 8.61 µM) | 1.5 (≈ 6.46 µM) |  | 1.5 | 1 | 1 | 1 | 1.5 (≈ 6.46 µM) | 1 | 1.5 | 1 | 1.5 (≈ 6.46 µM) | 1 | 1.5
5 | CCN[C@@H]1C[C@H](N)[C@@H](O[C@H]2OC(CN)=CC[C@H]2N)[C@H](O)[C@H]1O[C@H]1OC[C@](C)(O)[C@H](NC)[C@H]1O [NETILMICIN] |  |  |  |  | > 512 |  |  |  |  |  |  |  |  |  |  | 
6 | CCn1cc(C(=O)O)c(=O)c2cc(F)c(N3CCNCC3)cc21 [NORFLOXACIN] | 0.064 (≈ 0.2 µM) | 0.38 (≈ 1.19 µM) | 1.5 (≈ 4.7 µM) | 0.032 (≈ 0.1 µM) |  | 0.047 | 0.016 | 0.016 | 0.016 | 0.064 (≈ 0.2 µM) | 0.016 | 0.032 | 0.016 | 0.19 (≈ 0.595 µM) | 0.016 | 0.047
7 | CCn1cc(C(=O)O)c(=O)c2cc(F)c(N3CCN(C)CC3)cc21 [PEFLOXACIN] | 0.094 (≈ 0.282 µM) | 0.023 (≈ 0.069 µM) | 0.094 (≈ 0.282 µM) |  |  |  |  |  |  |  |  |  |  |  |  | 
8 | CN(C)[C@@H]1C(O)=C(C(N)=O)C(=O)[C@@]2(O)C(O)=C3C(=O)c4c(O)cccc4[C@@](C)(O)[C@H]3C[C@@H]12 [TETRACYCLINE] |  |  |  |  | > 256 |  |  |  |  |  |  |  |  |  |  | 
9 | NC[C@H]1O[C@H](O[C@H]2[C@H](O)[C@@H](O[C@H]3O[C@H](CO)[C@@H](O)[C@H](N)[C@H]3O)[C@H](N)C[C@@H]2N)[C@H](N)C[C@@H]1O [TOBRAMYCIN] |  |  |  |  | > 512 |  |  |  |  |  |  |  |  |  |  | 
